Converted amounts (≈) assume the structure as drawn.
Key:
Type in all cases: functional
Helicobacter pylori [1] = assay: Inhibitory activity was determined against 102R strain of Helicobacter pylori
Helicobacter pylori [2] = assay: Minimal concentration needed to inhibitH. pylori strain
Helicobacter pylori [3] = assay: Minimal concentration needed to inhibit 50% of Helicobacter pylori strain
How it was run: (§1)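 Agar dilution MICs on 20 clinical H. pylori strains, two metronidazole resistant, in Columbia agar with horse serum and yeast extract. DMSO solutions diluted twofold serially in agar. Inocula at 0.5 McFarland in Wilkins Chalgren broth, incubated 37 C for 72 h, 10% CO2, microaerobic. MIC50/MIC90 taken as the lowest concentration inhibiting 50% or 90% of strains.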

Helicobacter pylori [4] = assay: Minimal concentration needed to inhibit 90% of Helicobacter pylori strain; how it was run: as §1
Helicobacter pylori [5] = assay: Inhibitory activity was determined against NCTC-11637 strain of Helicobacter pylori
Helicobacter pylori [6] = assay: Minimal concentration needed to inhibit Helicobacter pylori strain

| SMILES | MIC (Helicobacter pylori [1]) [µg/mL] | MIC (Helicobacter pylori [2]) [µg/mL] | MIC50 (Helicobacter pylori [3]) [µg/mL] | MIC90 (Helicobacter pylori [4]) [µg/mL] | MIC (Helicobacter pylori [5]) [µg/mL] | MIC (Helicobacter pylori [6]) [µg/mL] |
| --- | --- | --- | --- | --- | --- | --- |
| N#C/N=[N+](\[O-])c1ccc(C(=O)O)cc1 | 0.031 (≈ 0.162 µM) | < 0.0039 | 0.016 (≈ 0.0837 µM) | 0.031 (≈ 0.162 µM) | 0.0078 (≈ 0.0408 µM) | – |
| N#C/N=[N+](\[O-])c1ccc(C(=O)NCCCC/N=C(\NC#N)NCCCOc2cccc(CN3CCCCC3)c2)cc1 | 8 (≈ 14.3 µM) | 0.25 (≈ 0.447 µM) | 2 (≈ 3.57 µM) | 4 (≈ 7.15 µM) | 4 (≈ 7.15 µM) | – |
| N#C/N=[N+](\[O-])c1ccc(C(=O)NCC/N=C(\NC#N)NCCCOc2cccc(CN3CCCCC3)c2)cc1 | 8 (≈ 15 µM) | – | 8 (≈ 15 µM) | 16 (≈ 30.1 µM) | 16 (≈ 30.1 µM) | 0.25 (≈ 0.47 µM) |
| N#C/N=[N+](\[O-])c1ccc(C(=O)NCCCCCC/N=C(\NC#N)NCCCOc2cccc(CN3CCCCC3)c2)cc1 | 2 (≈ 3.4 µM) | 0.25 (≈ 0.425 µM) | 1 (≈ 1.7 µM) | 2 (≈ 3.4 µM) | 1 (≈ 1.7 µM) | – |
| Cc1ncc([N+](=O)[O-])n1CCO [METRONIDAZOLE] | 8 (≈ 46.7 µM) | 0.031 (≈ 0.181 µM) | 0.25 (≈ 1.46 µM) | 8 (≈ 46.7 µM) | 16 (≈ 93.5 µM) | – |
